Here are results for 3 molecules from publication PMC5800744 (ACS chemical neuroscience, 2015).

Data set [1] has as its system red blood cells (horse whole blood). The data set can be described thus: Hemolysis of red blood cells. Format: cell-based. The conditions noted are these: up to concentrations of 160 μM; 37 °C, 1 h. The procedure, abridged:
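Horse whole-blood RBCs were pelleted at 7 000g and washed three times in 0.1 M PBS. Test compound, from DMSO stock, was incubated with RBCs in PBS at final 5–160 μM for 1 h at 37 °C, in duplicate. Controls were Triton X-100 (positive) and DMSO/PBS (negative). Samples were spun at 13 000g, supernatant absorbance was read at 541 nm, and IC50 was calculated from the plotted data.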

Data set [2] in a line: Water solubility determination. The conditions noted are these: saturated solution in water. Format: physicochemical. The gist of the method: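 A saturated solution of test compound in water was centrifuged. The supernatant was quantified by UPLC with UV detection at 245 nm against calibration curves from known concentrations. The relative value compares the solubilities of the two compounds measured this way.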

In another data set the target is MMP-9. The conditions noted are these: cited from earlier work.
A further data set concerns HepG2 cells. The data set can be described thus: XTT cytotoxicity assay. Format: cell-based. The gist of the method:
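XTT viability in HepG2 cells, run in triplicate, with IC50 obtained by curve fitting.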

A short description of data set [3]: PK and brain distribution after single iv dose. It is filed as in vivo, mice (male C57Bl/6J). The conditions noted are these: male mice.
Data set [4] relates to cortical lesion after controlled cortical impact. The conditions noted are these: TBI mice; routes of administration and dose regimens different; cited from earlier work.
The mark [5] stands for this setting: 2 after single iv dose of 2 (6.3 mg/kg), plasma.
Setting [6] is: 2 in brain after single iv dose of 2 (6.3 mg/kg).
Where [7] appears, read: 2 in brain after single iv dose of 3 (7.8 mg/kg).
Where [8] appears, read: 2 in plasma after single iv dose of 2 (6.3 mg/kg).
Setting [9] is: 2 in plasma after single iv dose of 3 (7.8 mg/kg).

Values after ≈ are worked out from the molar mass of the structure shown.

On to `O=S(=O)(CC1CS1)c1ccc(Oc2ccc(O)cc2)cc1` (centres unmarked) [Compound 2, p-hydroxy SB-3CT], for which the “hemolysis of red blood cells” value in data set [1] is listed as “not observed”. This molecule registered an aqueous solubility in data set [2] of 22.2 µg/mL (≈ 68.9 µM). Further, the inhibitory constant (Ki) on MMP-9 (MMP-9) was 160 ± 80 nM. The IC50 with HepG2 cells is 114 ± 1 µM. This molecule also returned a brainAUC/plasmaAUC in data set [3] (2 after single iv dose of 2 (6.3 mg/kg)) of 1.2. Moreover, in data set [3] (setting [5]), the CL is given as 105 mL/min/kg and the volume of distribution (Vd) is listed as 0.850 L/kg. In data set [3] (2 after single iv dose of 3 (7.8 mg/kg)), this molecule yielded a brainAUC/plasmaAUC of 0.53. For the same molecule, in data set [3] (setting [6]), the AUC0-last is on record as 232 pmol·min/mg, the “AUC0-∞” value is recorded as 235 pmol·min/mg, the t1/2α is given as 3.0 min and the t1/2β was 49 min. In addition, in data set [3] (setting [7]), the AUC0-last turned out to be 26 pmol·min/mg, the “AUC0-∞” value is on record as 27 pmol·min/mg, the t1/2α is 3.1 min and the t1/2β is 8.3 min. Further, in data set [3] (setting [8]), the AUC0-last is 189 µM·min, the “AUC0-∞” value stood at 195 µM·min, the t1/2α turned out to be 3.4 min and the t1/2β is 45 min. In addition, in data set [3] (setting [9]), the AUC0-last turned out to be 49 µM·min, the “AUC0-∞” value was found to be 49 µM·min, the t1/2α is on record as 3.0 min and the t1/2β is 6.5 min.

For `O=S(=O)(CC1CS1)c1ccc(Oc2ccccc2)cc1` (centres unmarked) [SB-3CT], the “reduction in brain damage” value in data set [4] is 14%.

Take “TIMP-1: tissue inhibitor of matrix metalloproteinase-1”: the residence time with MMP-9 (time the inhibitor remains complexed with the target) is recorded as 7.9 min.
